Results reported in PMC3182458 (Bioorganic & medicinal chemistry letters, 2008).
“And” between values parts separate entries of the source, which are not always exact repeats. Equal values may be shown once. “Also recorded” adds a separate entry of the source.

What was measured:
[1] = cited from earlier work
[2] = target: human mGluR4 (Homo sapiens, UniProt Q14833); assay type: cell-based
[3] = stability in fortified liver microsome preparations; assay type: in vitro ADME; settings: after 90 minutes, fortified liver microsomes
[4] = target: rat mGluR1 (Rattus norvegicus, UniProt P23385); assay: calcium fluorescence counterscreen in rat mGluR1/BHK cells; assay type: cell-based
Sequence of rat mGluR1 (P23385 19-1199): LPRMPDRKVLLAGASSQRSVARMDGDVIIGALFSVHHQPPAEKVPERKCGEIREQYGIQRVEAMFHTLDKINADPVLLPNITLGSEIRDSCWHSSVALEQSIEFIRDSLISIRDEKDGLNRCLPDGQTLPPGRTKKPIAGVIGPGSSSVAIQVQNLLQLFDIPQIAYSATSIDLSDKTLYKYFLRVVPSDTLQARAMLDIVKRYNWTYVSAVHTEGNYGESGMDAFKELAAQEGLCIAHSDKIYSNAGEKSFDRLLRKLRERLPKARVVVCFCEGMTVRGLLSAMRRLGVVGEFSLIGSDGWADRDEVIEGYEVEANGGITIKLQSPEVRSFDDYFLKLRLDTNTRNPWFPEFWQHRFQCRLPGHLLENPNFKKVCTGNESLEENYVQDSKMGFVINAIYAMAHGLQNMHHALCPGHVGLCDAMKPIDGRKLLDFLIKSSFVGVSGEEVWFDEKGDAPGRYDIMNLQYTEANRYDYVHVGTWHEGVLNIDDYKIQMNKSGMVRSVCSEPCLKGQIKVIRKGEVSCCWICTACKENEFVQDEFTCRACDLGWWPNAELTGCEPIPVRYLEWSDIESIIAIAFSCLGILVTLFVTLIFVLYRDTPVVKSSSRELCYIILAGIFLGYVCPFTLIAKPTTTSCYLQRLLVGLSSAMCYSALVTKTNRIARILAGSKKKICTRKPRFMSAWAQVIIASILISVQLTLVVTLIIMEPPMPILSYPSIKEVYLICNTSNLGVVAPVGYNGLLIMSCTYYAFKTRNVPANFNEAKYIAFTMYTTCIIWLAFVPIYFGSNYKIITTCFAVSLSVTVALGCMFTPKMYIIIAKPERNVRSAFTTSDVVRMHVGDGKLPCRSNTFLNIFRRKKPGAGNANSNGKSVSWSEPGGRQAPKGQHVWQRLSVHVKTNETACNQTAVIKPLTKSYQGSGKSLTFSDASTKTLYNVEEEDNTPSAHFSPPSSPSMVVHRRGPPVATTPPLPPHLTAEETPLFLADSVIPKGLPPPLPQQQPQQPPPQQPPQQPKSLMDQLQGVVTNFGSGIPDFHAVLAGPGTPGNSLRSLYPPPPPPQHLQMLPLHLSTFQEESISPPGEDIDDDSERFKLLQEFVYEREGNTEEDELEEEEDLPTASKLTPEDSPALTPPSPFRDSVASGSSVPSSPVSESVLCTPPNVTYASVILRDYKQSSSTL
Procedure, shortened: (§1)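 Calcium mobilization in rat receptor lines: mGluR1/BHK plated at 20,000 cells/well, mGluR5/HEK at 15,000 cells/well, in DMEM with 10% dialyzed FBS and 20 mM HEPES. […] Test compound run as a 10-point curve from 30 µM final, 1:3 dilutions. Maximum fluorescence of the EC20 and EC80 peaks is expressed versus control.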

[5] = test system: rat mGluR5; assay: calcium fluorescence counterscreen in rat mGluR5/HEK cells; assay type: cell-based
Procedure, shortened: as §1

Sequence of human mGluR4 (Q14833 33-912): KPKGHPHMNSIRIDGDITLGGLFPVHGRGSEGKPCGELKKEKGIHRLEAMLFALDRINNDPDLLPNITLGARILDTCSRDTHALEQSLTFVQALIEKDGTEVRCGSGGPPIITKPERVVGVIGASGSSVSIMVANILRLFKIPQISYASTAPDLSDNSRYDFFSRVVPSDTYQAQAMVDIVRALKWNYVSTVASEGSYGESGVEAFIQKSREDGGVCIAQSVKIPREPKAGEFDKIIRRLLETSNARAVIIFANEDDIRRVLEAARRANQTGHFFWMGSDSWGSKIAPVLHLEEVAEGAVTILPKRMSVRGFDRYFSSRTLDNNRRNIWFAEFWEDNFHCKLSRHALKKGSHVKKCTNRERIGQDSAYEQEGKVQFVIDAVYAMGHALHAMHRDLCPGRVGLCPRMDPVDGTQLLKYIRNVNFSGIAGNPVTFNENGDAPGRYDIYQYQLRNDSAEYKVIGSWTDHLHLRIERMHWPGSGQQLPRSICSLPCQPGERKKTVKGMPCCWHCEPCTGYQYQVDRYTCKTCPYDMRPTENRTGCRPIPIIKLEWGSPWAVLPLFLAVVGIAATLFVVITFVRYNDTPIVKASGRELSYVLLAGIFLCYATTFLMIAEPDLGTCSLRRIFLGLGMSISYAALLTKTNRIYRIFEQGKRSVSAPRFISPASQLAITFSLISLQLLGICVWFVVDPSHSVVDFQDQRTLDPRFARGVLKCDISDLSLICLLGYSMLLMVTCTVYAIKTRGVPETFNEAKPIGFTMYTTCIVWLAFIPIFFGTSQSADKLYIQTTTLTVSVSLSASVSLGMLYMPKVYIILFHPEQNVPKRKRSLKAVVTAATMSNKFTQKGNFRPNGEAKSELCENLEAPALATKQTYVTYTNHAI

N[C@@H](CCP(=O)(O)O)C(=O)O [L-AP4, L-(+)-2-amino-4-phosphonobutryic acid]
CNS penetration [1]: limited CNS penetration

Cc1ccc(-n2ncc3c(N4CCCC(C)C4)ncnc32)c(C)c1 (centres unmarked) [Compound 7, 1-(2,4-dimethylphenyl)-4-(3-methylpiperidin-1-yl)-1H-pyrazolo[3,4-d]pyrimidine]
EC50 [2]: ~5 µM | effect on the glutamate max (maximal response) ([2]; compound at 30 µM): no increase in the glutamate max | Fold shift (leftward shift of the glutamate response curve) ([2]; compound at 30 µM, HTS stock of 7): 27.2(±8.5) fold and 27.2 fold | potentiation of an EC20 of glutamate in the HTS campaign ([2]; mGluR4/Gqi5 CHO cells, HTS): Concentration-dependent potentiation | effect on mGluR4 in the absence of glutamate ([2]; no glutamate): does not activate mGluR4 | parent compound remaining [3]: 9% | mode of action at mGluR1 [4]: full antagonist | selectivity versus mGluR5 [5]: selective versus mGluR5

O=C(Nc1ccccc1)[C@]12C[C@H]1/C(=N\O)c1ccccc1O2 [(−)-PHCCC, reference compound]
effect on the glutamate max (maximal response) ([2]; compound at 30 µM): elevation in the glutamate max; also recorded: increases maximal response | brain penetration [1]: limited brain penetration
